From publication PMC4935665 (Journal of bone and mineral research : the official journal …, 2016)

Tests used:
cynomolgus monkeys = assay: Single SC injection in cynomolgus monkeys, serum Ca; assay type: in vivo, cynomolgus monkey; settings: SC 10 nmol/kg
How it was run: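 Normal cynomolgus monkeys receive SC injections in two experiments, with serum Ca followed after injection. In experiment 1, animals get vehicle or test peptide at 0.25, 0.5 or 1.0 nmol/kg, three animals per dose.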

TPTX rats [1] = assay: Single IV injection in TPTX rats, serum Ca and Pi; assay type: in vivo, rat; settings: for time for sPi to return to vehicle-control levels: single IV 24.3 nmol/kg; for sCa response versus sham-control level: single IV 24.3 nmol/kg (highest dose); for duration of modest, transient sCa increase and sPi decrease: single IV, dose 80-fold higher than that used for LA-PTH
rats = settings: daily injection 20 nmol/kg sc; cited from earlier work
in vivo = settings: rat, iv, 24.3 nmol/kg
[2] = human, in vivo; cited from earlier work
TPTX rats [3] = assay type: in vivo, rat; settings: once daily SC 9 nmol/kg
[4] = rat, in vivo, iv
HP patients = settings: cited from earlier work
[5] = HP patients, single SC injection

## CC[C@H](C)[C@H](NC(=O)[C@H](CCC(=O)O)NC(=O)[C@H](CO)NC(=O)[C@@H](NC(=O)[C@@H](N)CO)C(C)C)C(=O)N[C@@H](CCC(N)=O)C(=O)N[C@@H](CC(C)C)C(=O)N[C@@H](CCSC)C(=O)N[C@@H](Cc1c[nH]cn1)C(=O)N[C@@H](CC(N)=O)C(=O)N[C@@H](CC(C)C)C(=O)NCC(=O)N[C@@H](CCCCN)C(=O)N[C@@H](Cc1c[nH]cn1)C(=O)N[C@@H](CC(C)C)C(=O)N[C@@H](CC(N)=O)C(=O)N[C@@H](CO)C(=O)N[C@@H](CCSC)C(=O)N[C@@H](CCC(=O)O)C(=O)N[C@@H](CCCNC(=N)N)C(=O)N[C@H](C(=O)N[C@@H](CCC(=O)O)C(=O)N[C@@H](Cc1c[nH]c2ccccc12)C(=O)N[C@@H](CC(C)C)C(=O)N[C@@H](CCCNC(=N)N)C(=O)N[C@@H](CCCCN)C(=O)N[C@@H](CCCCN)C(=O)N[C@@H](CC(C)C)C(=O)N[C@@H](CCC(N)=O)C(=O)N[C@@H](CC(=O)O)C(=O)N[C@H](C(=O)N[C@@H](Cc1c[nH]cn1)C(=O)N[C@@H](CC(N)=O)C(=O)N[C@@H](Cc1ccccc1)C(=O)O)C(C)C)C(C)C [PTH(1–34)]
Cynomolgus monkeys; n = 3
  efficacy for elevating sCa compared with PTH(1–84): even less effective
TPTX rats [1]
  time for sPi to return to vehicle-control levels: ≤ 10 h
  sCa response versus sham-control level: failed to attain the sCa levels seen in the sham-control animals
  duration of modest, transient sCa increase and sPi decrease: < 6 h
rats
  serum calcium or phosphorus: little or no change
In vivo
  half-life: 7.8 min

## PTH(1–84): human parathyroid hormone, produced recombinantly
Cynomolgus monkeys
  time for sCa to return to vehicle-control levels: ≤ 24 h
Cynomolgus monkeys; n = 2
  peak sCa level: ~ 11.4 mg/dL
TPTX rats [1]
  time for sPi to return to vehicle-control levels: ≤ 10 h
  sCa response versus sham-control level: failed to attain the sCa levels seen in the sham-control animals
  duration of modest, transient sCa increase and sPi decrease: < 6 h
[2]
  true serum half-life in the blood: five minutes or less
TPTX rats [3]
  lumbar and femur BMD: significantly increased
  sCa versus vehicle-injected TPTX rats: no persistent increase
  sPi versus vehicle-injected TPTX rats: only marginal reductions
  trabecular number at the distal femur: significantly increased
[4]
  serum half-life t1/2: 5.4 min
HP patients; [5]
  time for mean serum Ca to return to pre-dose, hypocalcemic levels: ≤ 24 h
  time of peak sCa levels post-administration: ~7 h
HP patients; human, in vivo, sc
  serum half-life times: two to three hours
  subjects with hypercalcemia at peak times: 71%
